Bioassay records: PubChem BioAssay, several laboratories
Hits are enriched below; roughly 2% of the tested compounds scored in any of these assays.
TRPML3 ag: agonists of human TRPML3 channel. Q8TDD5. HEK293 TRPML3-YFP, Fluo-8 calcium fluorescence; 100% = the carbachol control signal. activation, % at 3 µM. hit rate 0.29% among 220,000;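 active = activation above its plate's cutoff, the mean activation of the plate's test wells plus 3 SD, cut at about 12% in these data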;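 note: 0% = DMSO only wells and 100% = carbachol wells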
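Test system: HEK293 cells stably carrying human TRPML3-YFP; Doses: single dose, 3 µM final nominal compound, 0.3% DMSO final; Schedule: dye loading 1 h 37 °C then 30 min ambient, 125 s read; Technique: Fluo-8 calcium fluorescence; Benchmarks: high control carbachol 87 µM, low control DMSO.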
TRPN1 ag: activates the zebrafish TRPN1 channel | HEK293 zebrafish TRPN1-YFP, Fluo-8 calcium fluorescence; 100% = response to 87 µM carbachol | hit rate 0.18% among 220,000 | activation, % at 3 µM;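 active = activation above its plate's cutoff, the mean activation of test wells on that plate plus 3 SD, cut at about 19% in these data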;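 note: 0% = DMSO alone and 100% = 87 µM carbachol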
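Material – zebrafish TRPN1-YFP in HEK293 cells · Doses – 3 µM single point · Schedule – dye 1 h 37 °C plus 30 min RT · Signal – Fluo-8 calcium fluorescence, excitation 470-495 nm, emission 515-575 nm · Read-out – % activation versus carbachol response · Control set – carbachol high, DMSO low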
GPR7 antag: human neuropeptides B/W receptor 1 antagonism; inhibition, % at 4.4 µM; GPR7-expressing cells, fluorescence antagonist assay; hit rate 1.1% among 290,000; in the data active = inhibition above about 16%, passing the limit was not always enough;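 note: cells stimulated with the agonist NPW; 0% = agonist with vehicle and 100% = vehicle without agonist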
Target sequence (P48145 whole entry, looked up): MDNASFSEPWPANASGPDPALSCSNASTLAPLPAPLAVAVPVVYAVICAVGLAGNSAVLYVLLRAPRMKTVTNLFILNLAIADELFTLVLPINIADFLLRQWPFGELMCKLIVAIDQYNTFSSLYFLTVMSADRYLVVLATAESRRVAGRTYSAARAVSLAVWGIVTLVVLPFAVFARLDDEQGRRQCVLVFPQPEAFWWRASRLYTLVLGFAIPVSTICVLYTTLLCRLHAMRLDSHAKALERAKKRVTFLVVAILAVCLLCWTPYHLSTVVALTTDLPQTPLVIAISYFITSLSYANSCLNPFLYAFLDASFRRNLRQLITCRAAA
CRFR2-BP antag: antagonists of CRF-binding protein/CRF-R2 receptor complex; inhibition, % at 11.8 µM; AID 588475; hit rate 0.59% among 350,000; HEK293 CRF-R2/CRF-BP, CRF-induced calcium fluorescence;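 active = inhibition of the ligand-induced calcium signal above about 50% at the single tested concentration, limit read from the data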
CRFBP-R2 agonist: CRF-BP/CRF-R2 complex agonism; hit rate 0.46% among 350,000; AID 588473; HEK293 CRF-R2/CRF-BP, calcium dye fluorescence (FLIPR); percent of saturating CRF peptide response; activation, % at 13.2 µM;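 active = activation of at least 50%, plus an integration ratio under a set limit after plate pattern correction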;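 note: plate controls were neutral control wells without compound for no effect and CRF at EC100 for full effect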
* hit, by the source's call; . = not tested or not shown.

SMILES | TRPML3 ag | TRPN1 ag | GPR7 antag | CRFR2-BP antag | CRFBP-R2 agonist
COc1ccc(-c2noc(CCC(=O)NCCCN3CCC(Cc4ccccc4)CC3)n2)cc1 | 3 | 7 | 29* | -14 | -1
COc1ccc(-n2c(-c3ccc(Br)cc3)c[n+]3c2CCc2ccccc2-3)cc1 | 1 | -1 | 19 | -7 | 3
NS(=O)(=O)c1ccc(CNC(=O)C(c2ccccc2)c2ccccc2)cc1 | . | . | 1 | 19 | -3
COc1ccc(S(=O)(=O)N2CCOCC2)cc1N(C)S(=O)(=O)c1ccc(C)cc1 | . | . | -2 | -3 | 0
O=C(OCCN1C(=O)c2cccc3c(N4CCOCC4)ccc(c23)C1=O)c1ccc(Cl)cc1 | 7 | 12 | 4 | -374 | 366*
Cc1ccc(S(=O)(=O)/N=C2/NC(=O)/C(=C/c3cccnc3)S2)cc1 | 0 | 1 | -1 | 26 | 1
COc1ccc(C(=O)C(CCC(CNC(C)(C)C)C(=O)c2ccc(OC)cc2)CNC(C)(C)C)cc1 (configuration not stated) | 0 | 1 | 79* | -60 | 29
COc1cc(/C=C(/C#N)c2nc3ccccc3c(=O)[nH]2)ccc1O | 1 | 1 | -12 | -42 | 68*
Cc1nnc2c(N3CCN(CCO)CC3)nc3ccccc3n12 | . | . | 6 | -2 | 0
Cc1ccc(NC(=O)COC(=O)c2cccnc2Cl)cc1S(=O)(=O)N1CCOCC1 | . | . | . | 64* | -3
Nc1ccc2nc3c(=O)n(C4CCCCC4)c(=O)[nH]c3nc2c1 | 43* | 79* | 5 | -119 | 167*
COc1ccc(Nc2nc(N)nc(CN3CCc4ccccc4C3)n2)cc1 | 1 | -1 | -14 | -10 | -1
O=C(CC1C(=O)NCCN1C(=O)Nc1ccccc1)Nc1ccc2c(c1)OCO2 (configuration not stated) | 1 | 0 | -13 | 74* | 9
C[C@@H]1CN([C@@H](C)CO)C(=O)CCCn2cc(nn2)CO[C@H]1CN(C)S(=O)(=O)c1ccccc1C#N | . | . | . | -6 | -1
Cn1cccc1/C=C1\SC(=Nc2ccc(O)cc2)NC1=O | 0 | -1 | 21* | -5 | 1
S=C(NCCCN1CCOCC1)N1CCN(c2nc(-c3ccc(Cl)cc3)cs2)CC1 | 3 | 5 | 5 | 21 | -1
Cc1ccccc1-n1ncc2c(SCC(=O)N3c4ccccc4CC3C)ncnc21 (configuration not stated) | 0 | 0 | -7 | 54* | 7
Cc1nnsc1-c1onc(C)c1C(=O)Nc1cc(Cl)cc(Cl)c1 | 0 | 6 | 1 | -2 | -3
CCN(CC(=O)Nc1ccc(NC(C)=O)cc1)C(=O)c1cn(-c2ccccc2)nc1-c1cccs1 | . | . | . | -10 | 1
N#Cc1ccc(CC(=O)c2ccccc2)[nH]c1=O | . | . | . | -76 | 58*
NCC[C@H](O)C(=O)N[C@@H]1C[C@H](N)[C@@H](O[C@H]2O[C@H](CN)[C@@H](O)[C@H](O)[C@H]2O)[C@H](O)[C@H]1O[C@H]1O[C@H](CO)[C@@H](O)[C@H](N)[C@H]1O | 1 | 0 | -7 | 64* | -1
CCOc1ccc(NS(=O)(=O)c2ccc(C(=O)NCC(c3ccco3)N3CCCC3)cc2)cc1 (configuration not stated) | . | . | . | -42 | 63*
CC1CCC(C(C)C)C(OC(=O)C[n+]2cc(-c3ccc(Cl)cc3)n3c2CCCCC3)C1 (configuration not stated) | 0 | -1 | 59* | -50 | -4
Cc1ccc(O)c(Nc2ncnc3ccc([N+](=O)[O-])cc23)c1 | . | . | -11 | -7 | -4
CCOC(=O)C1CCCN(c2ncnc3c2cnn3-c2ccc(Cl)cc2)C1 (configuration not stated) | 0 | 1 | -9 | -7 | 101*
SMILES | TRPML3 ag | TRPN1 ag | GPR7 antag | CRFR2-BP antag | CRFBP-R2 agonist
CNCc1c(OCc2ccccc2)ccc2ccccc12 | . | . | 14 | -18 | 1
O=C(O)CCN1C(=O)c2ccccc2C1=O | 0 | 0 | 18* | -16 | 0
CC(=NNC(=O)c1ccncc1)c1ccc2ccccc2c1O | . | . | . | -328 | 297*
Nc1nc(CN2CCc3ccccc3C2)nc(Nc2ccccc2)n1 | 0 | -1 | -13 | 74* | 2
COc1ccc(-c2csc(NC(=O)c3ccccc3NS(=O)(=O)c3ccc(C)cc3)n2)cc1 | 6 | 7 | 27* | 58* | 10
CC(=O)Nc1cccc(NC(=O)CSc2nc(=O)n3cccc(C)c3n2)c1 | . | . | . | -8 | -1
CN(Cc1ccon1)C(=O)CC1C(=O)NCCN1Cc1cccc(Oc2ccccc2)c1 (configuration not stated) | 1 | 1 | -2 | -4 | 1
CN1CCS/C1=C/C=C1\SC(=S)N(CC(=O)O)C1=O | 10 | 21* | 8 | -115 | 149*
C#CCNC(=O)C1=C[C@@H](c2ccc(Br)cc2)[C@H](CCCO)[C@@H](OCC)O1 | 0 | 0 | 4 | -1 | 0
COC(=O)CNC(=O)COC(=O)C(Cc1ccccc1)NC(=O)c1ccco1 (configuration not stated) | 0 | -1 | 12 | 3 | 55*
COc1ccc(CNC(=O)C(OC(=O)c2cccs2)C(C)C)cc1 (configuration not stated) | . | . | 0 | -12 | 0
Cc1ccc(-n2nnnc2SCC(=O)Nc2cccnc2Cl)cc1 | 1 | 2 | -6 | 53* | 10
CCCn1c(C(C)NS(=O)(=O)c2ccccc2)n[nH]c1=S (configuration not stated) | . | . | -8 | 62* | -1
CC1CCN(C(c2ccc(N(C)C)cc2)c2nnnn2Cc2ccc(F)cc2)CC1 (configuration not stated) | 0 | 2 | -1 | -14 | 3
O=[N+]([O-])c1cccc(COc2ccc(CN3CCCC3)cc2)c1 | . | . | . | -15 | -1
COc1cccc(/C(C)=N/NS(=O)(=O)c2ccc(Cl)cc2)c1 | 0 | -1 | -9 | 54* | 1
CCCN(CCC)S(=O)(=O)c1ccc(C(=O)OCCN2C(=O)c3cccc4c(N5CCOCC5)ccc(c34)C2=O)cc1 | 1 | 1 | -2 | -106 | 114*
CC(C)(C)OC(=O)N[C@@H](COCc1ccccc1)C(=O)N[C@@H](CO)[C@H](O)[C@@H]1C[C@@H]1C(=O)NC1CCCCC1 | . | . | 9 | 2 | 0
CC(C)(C)c1ccc(C(=O)Nc2ccc3c(c2)C(=O)NC3=O)cc1 | . | . | -9 | 1 | 2
CCOC(=O)c1ccc(NCn2c(=O)oc3ccccc32)cc1 | 2 | 2 | -2 | -84 | 62*
C[C@H]1CN([C@@H](C)CO)C(=O)c2c(c3ccccc3n2C)-c2ccccc2CO[C@H]1CN(C)C(=O)[C@@H]1CCCN1C | . | . | . | 6 | 0
C[C@H](NC(=O)[C@@H]1Cc2ccccc2CN1)C(=O)NC1CCCCC1 | . | . | -9 | 93* | 0
Cc1ccc(S(=O)(=O)Nc2ccccc2/C=N/c2nc3ccccc3n2C)cc1 | 0 | -2 | -1 | 71* | -2
Cc1ccc(S(=O)(=O)N2CCOCC2)cc1NC(=O)COC(=O)CCC(=O)c1cccs1 | 0 | 2 | 19* | 0 | 2
